Assay results pooled from the literature.
Each line is one published result; the experiments were not run side by side.
ACHE: Acetylcholinesterase (ACHE, Homo sapiens, UniProt P22303)
Sialidase-2: Sialidase-2 (Homo sapiens, UniProt Q9Y3R4)
FABP4: Fatty acid-binding protein, adipocyte (FABP4, Homo sapiens, UniProt P15090)

| Compound | target | assay | system | conditions | endpoint | value |
| --- | --- | --- | --- | --- | --- | --- |
| CC1=C(CO)C(=O)O[C@@H]([C@@H](C)[C@H]2CC[C@H]3[C@@H]4C[C@H]5O[C@]56[C@@H](O)C=CC(=O)[C@]6(C)[C@H]4CC[C@]23C)C1 | Importin subunit beta-1 (KPNB1, Homo sapiens, UniProt Q14974, C158A) | binding, MST |  |  | Kd | 90400 nM |
| Cc1ccccc1C=Nc1ccc(SCc2cc(=O)c(O)co2)cc1 | ACHE | enzyme activity, inhibitor, Ellman |  |  | IC50 | 5300 nM |
| CC(C)(C)CN[C@H]1[C@H]([C@H](O)[C@H](O)CO)OC(C(=O)O)=C[C@@H]1O | Sialidase-2 | enzyme activity, inhibitor |  |  | IC50 | 120000 nM |
| O=C(O)C(F)(F)C(F)(F)C(F)(F)C(F)(F)C(F)(F)C(F)(F)C(F)(F)C(F)(F)C(F)(F)F | FABP4 | ligand displacement, fluorescence |  |  | Ki | 1350 nM |
| CCCCOP(=O)(O)C(C)=O | 1-deoxy-D-xylulose-5-phosphate synthase (dxs, Escherichia coli, UniProt P77488) | enzyme activity, inhibitor |  |  | Ki | 3000 nM |
| Cc1cn([C@H]2[C@H]([C@H](O)[C@H](O)CO)OC(C(=O)O)=C[C@@H]2O)nn1 | Sialidase-2 | enzyme activity, inhibitor |  |  | IC50 | 80000 nM |
| O=C(O)C(F)(F)C(F)(F)C(F)(F)C(F)(F)C(F)(F)C(F)(F)C(F)(F)F | FABP4 | ligand displacement, fluorescence |  |  | Ki | 1820 nM |
| CC(C)c1cc2c(c(O)c1O)[C@@]1(C(=O)O)CCCC(C)(C)[C@@H]1CC2 | ACHE | enzyme activity, inhibitor |  |  | Ki | 0.58 nM |
| Cn1c(=O)n(CCCCN2CCC3(CC2)OCc2ccccc23)c2ccccc21 | Transporter (Slc6a2, Rattus norvegicus, UniProt Q63380) | ligand displacement, radioligand |  | cell membranes | Ki | 232 nM |
| CC(C)c1cc2c(c(O)c1O)[C@@]13CCCC(C)(C)[C@@H]1[C@H](OC3=O)[C@H]2O | ACHE | enzyme activity, inhibitor |  |  | Ki | 0.23 nM |
| CC(=O)c1c(C)c2cnc(Nc3ccc(C4CCN(CCS(C)(=O)=O)CC4)cn3)nc2n(C2CCCC2)c1=O | Cytochrome P450 2C8 (CYP2C8, Homo sapiens, UniProt P10632) | enzyme activity, inhibitor | human, liver microsomes |  | IC50 | > 10000 nM |
| Cc1c(-c2cccnc2)c2ccccc2n1CCCCC(=O)O | FABP4 | ligand displacement, fluorescence |  |  | Kd | 3260 nM |
| O=c1cc(CSc2ccc(N=Cc3ccc(Br)cc3)cc2)occ1O | ACHE | enzyme activity, inhibitor |  |  | Ki | 907 nM |
